# Experiments:
# SW480 [1] = experiment: Cell cycle arrest in SW480 cells by accumulation at S phase at 100 uM after 72 hrs; assay type: functional, Homo sapiens
# How it was run: (§1)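 Colorectal cells given 100 µM compound for 72 h. Afterwards 10^6 cells/mL were resuspended in propidium iodide solution and held overnight at 4 °C, then run on flow cytometry. Doublets and aggregates were gated out on FL2-area/FL2-width before calculating the percentage of cells in G1, S and G2/M phases.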
# HCT-116 [2] = experiment: Cell cycle arrest in HCT116 cells by accumulation at G1 phase at 100 uM after 72 hrs; assay type: functional, Homo sapiens; how it was run: as §1
# HCT-116 [3] = experiment: Cell cycle arrest in HCT116 cells by accumulation at S phase at 100 uM after 72 hrs; assay type: functional, Homo sapiens; how it was run: as §1
# SW480 [4] = experiment: Cell cycle arrest in SW480 cells by accumulation at G1 phase at 100 uM after 72 hrs; assay type: functional, Homo sapiens; how it was run: as §1
# SW480 [5] = experiment: Antiproliferative activity against human SW480 cells after 72 hrs; assay type: functional, cell-based; conditions: SW480, 72 h
# How it was run: (§2)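 Asynchronously growing cells seeded at 5 × 10^3 cells/well and held 24 h in medium, then exposed to drug for 72 h; MTT reagent (5 mg/mL stock) added. Growth taken as absorbance of treated wells as percent of untreated controls. IC50 is the dose giving 50% growth inhibition versus untreated cells. Five separate experiments, each in triplicate; mean ± SD.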
# SW480 [6] = experiment: Cell cycle arrest in SW480 cells by accumulation at G2/M phase at 100 uM after 72 hrs; assay type: functional, Homo sapiens; how it was run: as §1
# SW48 [7] = experiment: Cell cycle arrest in SW48 cells by accumulation at S phase at 100 uM after 72 hrs; assay type: functional, Homo sapiens; how it was run: as §1
# HCT-116 [8] = experiment: Antiproliferative activity against human HCT116 cells after 72 hrs; assay type: functional, cell-based; conditions: HCT-116, 72 h; how it was run: as §2
# SW48 [9] = experiment: Cell cycle arrest in SW48 cells by accumulation at G1 phase at 100 uM after 72 hrs; assay type: functional, Homo sapiens; how it was run: as §1
# HCT-116 [10] = experiment: Cell cycle arrest in HCT116 cells by accumulation at G2/M phase at 100 uM after 72 hrs; assay type: functional, Homo sapiens; how it was run: as §1
# SW48 [11] = experiment: Antiproliferative activity against human SW48 cells after 72 hrs; assay type: functional, cell-based; conditions: SW48, 72 h; how it was run: as §2
# [12] = Antiproliferative activity against human Mes-sa cells after 72 hrs; assay type: functional, cell-based
# How it was run: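 Cells seeded at 5 × 10^3 cells/well and allowed 24 h in medium before compound addition. Exposure lasted 72 h, followed by MTT read-out. Growth was expressed as absorbance relative to untreated controls, and IC50 was taken as the dose giving 50% growth inhibition. Five separate experiments were run, each in triplicate, reported as mean ± SD.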
# SW48 [13] = experiment: Cell cycle arrest in SW48 cells by accumulation at G2/M phase at 100 uM after 72 hrs; assay type: functional, Homo sapiens; how it was run: as §1
# MCF7 = experiment: Antiproliferative activity against human MCF7 cells after 72 hrs; assay type: functional, cell-based; conditions: MCF7, 72 h; how it was run: as §2
Structure (SMILES),Activity (SW480 [1]) [%],Activity (HCT-116 [2]) [%],Activity (HCT-116 [3]) [%],Activity (SW480 [4]) [%],IC50 (SW480 [5]) [µM],Activity (SW480 [6]) [%],Activity (SW48 [7]) [%],IC50 (HCT-116 [8]) [µM],Activity (SW48 [9]) [%],Activity (HCT-116 [10]) [%],IC50 (SW48 [11]) [µM],IC50 [12] [µM],Activity (SW48 [13]) [%],IC50 (MCF7) [µM]
COC(=O)c1cc(O)c2[nH]c3ncccc3c2c1,26.5,56.6,29.1,58.7,8.8,14.7,18.9,7.1,62.4,14.3,9,16,18.7,11
COC(=O)c1cc(OC)c2[nH]c3ncccc3c2c1,27.3,52.6,31,60.7,4.7,11.9,23,8.6,59,16.4,5.6,144,18.1,4.4
COc1cc(CO)cc2c1[nH]c1ncccc12,33,53.3,17.4,52.3,63.1,14.7,9.7,36.6,57.4,29.3,21.1,65,32.4,58
COC(=O)c1cc(O)c2[nH]c3ccccc3c2c1 [CLAUSINE E],17.5,60,12.1,59.9,4.8,25.7,12.5,1.9,65.6,28,21,35,21.9,0.6
O=c1[nH]cc(F)c(=O)[nH]1 [FLUOROURACIL],–,–,–,–,3.5,–,–,2.8,–,–,5.3,–,–,0.3
COC(=O)c1cc(OC)c2[nH]c3ccccc3c2c1 [MUKONINE],33.8,70.8,17.4,55.8,72,10.3,14.1,43,76.7,11.7,62,80,9,30

# From ChEMBL document CHEMBL1149612, “Synthesis and antiproliferative activity of clausine E, mukonine, and koenoline bioisosteres” (Bioorg Med Chem, 2007)
